B1: PSGL-1: natural P-selectin ligand on neutrophils (protein, UniProt Q14242 42-412, looked up)
P-selectin glycoprotein …: QATEYEYLDYDFLPETEPPEMLRNSTDTTPLTGPGTPESTTVEPAARRSTGLDAGGAVTELTTELANMGNLSTDSAAMEIQTTQPAATEAQTTQPVPTEAQTTPLAATEAQTTRLTATEAQTTPLAATEAQTTPPAATEAQTTQPTGLEAQTTAPAAMEAQTTAPAAMEAQTTPPAAMEAQTTQTTAMEAQTTAPEATEAQTTQPTATEAQTTPLAAMEALSTEPSATEALSMEPTTKRGLFIPFSVSSVTHKGIPMAASNLSVNYPVGAPDHISVKQCLLAILILALVATIFFVCTVVLAVRLSRKGHMYPVRNYSPTEMVCISSLLPDGGEGPSATANGGLSKAKSPGLTPEPREDREGDDLTLHSFLP

Legend:
C57BL/6 mice = test: APAP-induced ALF model validation; assay type: in vivo, mouse; conditions: APAP 500 mg/kg i.p.
Summary of the method: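 Male C57BL/6 mice were housed under SPF conditions with a 12-hour/12-hour light/dark cycle at 22°C and 45 to 60% humidity. APAP was dissolved in physiological saline by heating at 50°C and given intraperitoneally to induce acute liver failure.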

P-selectin = conditions: read-out: natural PSGL-1 binding to P-selectin (Kd); ref [23]; cited from earlier work

Row | Molecule | serum ALT and AST (C57BL/6 mice; n = 6) | mortality of mice (C57BL/6 mice; within 72 hours, n = 10) | Kd (P-selectin) [nM]
1 | CC(=O)Nc1ccc(O)cc1 [APAP, acetaminophen] | rising rapidly within 12 hours and peaking at 24 hours | over 50% | –
2 | B1 | – | – | 320

— paper PMC11887798 (Science Advances, 2025)
